SMARCA2 act: SMARCA2 function activation, primary screen. 370,000 tested, 1% active. activation, % at 9.1 µM. MG213 cells, MMTV-luciferase reporter, dexamethasone, overnight; in the data active means activation above about 7.8%;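 further: 0% = vehicle wells and 100% = reference activator wells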
Efflux pump mplx: blocks antifungal efflux pumps in multiplex yeast assay | 330,000 tested, 0.44% active | inhibition, % at 10 µM | S. cerevisiae Candida pump triplex, Nile Red efflux;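 active means plate passing quality check with inhibition over a set limit, or well fluorescence over plate mean plus 4 SD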;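 further: Nile Red retained in pooled yeast measured as flow cytometry median fluorescence; 0% = buffer negative control and 100% = Enniatin B positive control; higher means more Nile Red kept so more efflux inhibition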
AHR act: activators of human aryl hydrocarbon receptor | 320,000 tested, 2.5% active | AHR-responsive luciferase reporter cells, luminescence | activation, % at 5 µM | P35869; in the data active means activation above about 47%;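 further: 0% = vehicle wells and 100% = reference agonist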
H9c2 TAG inh: reduces triacylglycerol accumulation in H9c2 cells; Nile Red lipid (TAG) fluorescence; cells loaded with 200 µM oleic acid; inhibition, % at 12.5 µM; 230,000 tested, 0.66% active; AID 651582;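 active means pattern-corrected inhibition of lipid staining of at least 50% with the nuclear-stain viability signal not falling by more than 50%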;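 further: 0% = DMSO wells and 100% = triacsin C control wells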
Tb MetRS inh: blocks T. brucei methionyl-tRNA synthetase activity. inhibition, % at 11.9 µM. purified T. brucei MetRS, ATP depletion, Kinase-Glo luminescence. 360,000 tested, 0.4% active;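 active means inhibition above a per-plate cutoff of the control wells' mean inhibition plus 3 SD, cut at about 5.5% in these data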;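 further: 0% = DMSO wells median and 100% = median of wells with control inhibitor compound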
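Assay system: T. brucei methionyl-tRNA synthetase, purified | Medium: HEPES buffer with MgCl2, KCl, DTT, spermine, BSA, pyrophosphatase | Compound: 11.9 µM single point | Incubation: 15 min enzyme-compound preincubation, 2 h reaction, 10 min detection, 25 °C | Measured by: Kinase-Glo luciferase luminescence reporting remaining unconsumed ATP | Measure: % inhibition normalized to control-well medians | Replication: Singlicate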
Cmpd fluor yeast: flagged as fluorescent in efflux inhibitor counter-screen. shares compounds with Efflux pump mplx. S. cerevisiae AD/pABC3, compound fluorescence, flow cytometry. fluorescence ratio to DMSO, % at 10 µM. 1,700 tested, 4% active;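 active means fluorescence ratio to DMSO above its plate's cutoff, the plate mean ratio plus 5 SD, cut at about 210% in these data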;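 further: unstained yeast with no Nile Red so the signal is compound autofluorescence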
CaMdr1 efflux inh: inhibitors of Candida albicans Mdr1 efflux pump | S. cerevisiae AD/CaMDR1, Nile Red efflux, flow cytometry | 1,700 tested, 1% active | shares compounds with Efflux pump mplx | inhibition, % at 10 µM; in the data active means inhibition above about 26%;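 further: 0% = DMSO vehicle and 100% = reference inhibitor; higher means more Nile Red retained so more efflux inhibition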
CaCdr2 efflux inh: Candida Cdr2 efflux pump inhibition. shares compounds with Efflux pump mplx. Nile Red retention ratio vs DMSO, % at 10 µM. S. cerevisiae AD/CaCDR2, Nile Red retention, flow cytometry. 1,700 tested, 4% active. AID 588520; in the data active means Nile Red retention ratio vs DMSO above about 190%;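 further: higher ratio means more blocking of Cdr2 efflux of the dye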
CaCdr1 efflux inh: Candida Cdr1 efflux pump inhibition. shares compounds with Efflux pump mplx. 1,700 tested, 1% active. S. cerevisiae AD/CaCDR1, Nile Red efflux, flow cytometry. inhibition, % at 10 µM;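 active means inhibition above the screen-wide mean plus twice its standard deviation, cut at about 32% in these data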
An asterisk follows results filed as active; · = no result given. Rows were chosen to be rich in hits. Some 4.1% of all compounds tested hit in one or more screens of this group.

SMILES	SMARCA2 act	Efflux pump mplx	AHR act	H9c2 TAG inh	Tb MetRS inh	Cmpd fluor yeast	CaMdr1 efflux inh	CaCdr2 efflux inh	CaCdr1 efflux inh
Cn1cccc1Cc1nnc(SCC(=O)Nc2ccccc2)n1-c1ccc(F)cc1	0	0	0	·	-1	101	0	104	0
COc1ccc(-c2nc(Cn3c(SCc4cccc(F)c4)nc4ccncc43)c(C)o2)cc1OC	-2	0.5*	27	-1	0	108	1	106	0
Cc1nn(CCC(=O)NCc2ccc(OC(C)C)cc2)c(=O)c2nn(-c3ccccc3)c(C)c12	-3	0	2	·	0	113	0	110	0
CC(C)(C)OC(=O)/C=C/[C@H](CCCCl)Sc1ccc(C(C)(C)C)cc1	-5	·	·	·	·	·	·	·	·
Cc1ccc([N+](=O)[O-])cc1S(=O)(=O)Nc1cccc(-c2ccc(N3CCCC3)nn2)c1	3	0.4*	14	14	0	100	0	89	0
Cc1ccc(-c2cc(C(=O)Nc3ccc(S(=O)(=O)Nc4onc(C)c4C)cc3)c3ccccc3n2)cc1	1	0.6*	4	10	0	114	0	94	0
COc1ccc(/C=N/n2cncn2)cc1Cn1cc([N+](=O)[O-])cn1	0	0	1	3	0	·	·	·	·
Cc1ccc(N(CC(=O)Nc2ccc(-c3nc4ccc(C)cc4s3)cc2)S(C)(=O)=O)cc1	6	0	11	28	-1	·	·	·	·
CCN(C(=O)CSc1nnc(-c2ccccc2Br)o1)C1CCS(=O)(=O)C1 (stereo unspecified)	3	0	6	0	-1	·	·	·	·
O=C(Nc1c(-c2ccccc2)[nH][nH]c1=O)c1ccccc1	-3	·	·	·	-1	·	·	·	·
CCCCCCNC(=O)C1CSCCS(=O)(=O)N1Cc1ccc(C)cc1 (stereo unspecified)	1	·	·	·	·	·	·	·	·
CCOC(=O)NC(=O)COC(=O)CCCSc1nc2ccccc2s1	-5	0	-2	9	0	·	·	·	·
CCN(CC)Cc1c(O)ccc2c(=O)c(-c3ccccc3)coc12	2	1.2*	-3	3	-1	93	0	94	0
Nc1[nH]c(C(=O)c2ccc(Cl)cc2)c(-c2ccc(Br)cc2)c1C(=O)NCc1ccc(Cl)cc1Cl	-3	·	·	·	·	·	·	·	·
Nc1c(N(CCC2=CCCCC2)C(=O)CCCOc2ccccc2)c(=O)[nH]c(=O)n1Cc1ccccc1	-2	0	-2	-3	0	·	·	·	·
Cn1c(N2CCN(C(c3ccccc3)c3ccccc3)CC2)nc2ccccc21	0	0.5*	0	2	-1	99	0	104	0
CCCCN1C(=S)NC[C@@H]1Cc1cccc2ccccc12	4	0	6	-8	0	92	0	95	0
O=C(O)CC(NCc1ccco1)C(=O)OCC1CCCO1 (stereo unspecified)	0	0.7*	3	·	0	104	0	94	0
O=C(COC(=O)/C=C/c1cccc(C(F)(F)F)c1)Nc1ccc(Cl)cn1	-1	0.6*	2	-31	0	102	0	92	0
CCN(CC(=O)Nc1ccc(NC(C)=O)cc1)CC(=O)Nc1ccccc1C(=O)c1ccccc1	-5	0.7*	4	-2	0	114	0	112	0
CC(NC(=O)/C=C/c1ccco1)c1nc2ccccc2n1Cc1c(Cl)cccc1Cl (stereo unspecified)	-3	11*	5	1	0	99	0	95	0
O=C1N2Cc3ccccc3C2CS(=O)(=O)N1CCc1ccccc1 (stereo unspecified)	3	·	·	·	·	·	·	·	·
O=C(NCCc1ccccc1)OCc1cn(Cc2ccc(F)cc2)nn1	-2	·	·	·	·	·	·	·	·
Cc1csc(N/N=C/c2ccc(O)c([N+](=O)[O-])c2)n1	1	0	2	·	0	·	·	·	·
O=c1[nH]c(S)c(/C=C2\C=Nc3ccccc32)s1	0	0.5*	57*	-4	3	84	0	97	0
O=[N+]([O-])c1cc(/C=N\Nc2ccccn2)ccc1Cl	3	0.9*	4	·	0	108	0	197*	0
